In ChEMBL document CHEMBL3596134 (J Med Chem, 2015):
Blank lines part the entries; values can stand above or below the compound they belong to.

Assays:
[1] = Oral bioavailability in guinea pig at 30 mg/kg; format: ADME, organism-based, Cavia porcellus; conditions: in vivo
[2] = Oral bioavailability in guinea pig at 10 mg/kg; format: ADME, organism-based, Cavia porcellus; conditions: in vivo
Method in brief: (§1)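 Single iv and oral dosing in rat, guinea pig or dog; iv and po given as solutions in wellsolve/H2O 1/9 with NaOH (2 equiv). Animals fasted before oral dosing; noncrossover design, n = 3. Plasma protein-precipitated with acetonitrile/ethanol (70/30) and assayed by HPLC/MS/MS with negative-ion ionization. Noncompartmental analysis; F from mean po AUC over mean iv AUC.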

[3] = Oral bioavailability in rat at 10 mg/kg; format: ADME, organism-based; conditions: in vivo; method in brief: as §1
[4] = Half life in rat at 1 mg/kg, iv; format: ADME, organism-based; conditions: in vivo; method in brief: as §1
[5] = Half life in guinea pig at 1 mg/kg, iv; format: ADME, organism-based, Cavia porcellus; conditions: in vivo; method in brief: as §1
[6] = Half life in dog at 1 mg/kg, iv; format: ADME, organism-based, Canis lupus familiaris; conditions: in vivo; method in brief: as §1
[7] = Clearance in rat at 1 mg/kg, iv; format: ADME, organism-based; conditions: in vivo; method in brief: as §1
[8] = Clearance in guinea pig at 1 mg/kg, iv; format: ADME, organism-based, Cavia porcellus; conditions: in vivo; method in brief: as §1
[9] = Clearance in dog at 1 mg/kg, iv; format: ADME, organism-based, Canis lupus familiaris; conditions: in vivo; method in brief: as §1
[10] = Volume of distribution at steady state in rat at 1 mg/kg, iv and 3 mg/kg, po; format: ADME, organism-based; conditions: in vivo, read-out: Vdss
Method in brief: (§2)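 Single iv and oral doses were given as solutions in wellsolve/H2O 1/9 with 2 equiv NaOH. Animals were fasted before oral dosing, in a noncrossover design with n = 3. Plasma was protein-precipitated with acetonitrile/ethanol 70/30 and analysed by HPLC/MS/MS (negative-ion Turbo IonSpray). Parameters were derived by noncompartmental analysis and reported as mean ± SD.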

[11] = Volume of distribution at steady state in guinea pig at 1 mg/kg, iv and 10 mg/kg, po; format: ADME, organism-based, Cavia porcellus; conditions: in vivo, read-out: Vdss
[12] = Volume of distribution at steady state in dog at 1 mg/kg, iv and 1 mg/kg, po; format: ADME, organism-based, Canis lupus familiaris; conditions: in vivo, read-out: Vdss; method in brief: as §2
[13] = AUC in rat at 3 mg/kg, po; format: ADME, organism-based; conditions: in vivo; method in brief: as §1
[14] = AUC in guinea pig at 10 mg/kg, po; format: ADME, organism-based, Cavia porcellus; conditions: in vivo; method in brief: as §1
[15] = (§3) AUC in dog at 1 mg/kg, po; format: ADME, organism-based, Canis lupus familiaris; conditions: in vivo; method in brief: as §1
[16] = Oral bioavailability in rat at 3 mg/kg; format: ADME, organism-based; conditions: in vivo; method in brief: as §1
[17] = Oral bioavailability in dog at 1 mg/kg; format: ADME, organism-based, Canis lupus familiaris; conditions: in vivo; method in brief: as §1
[18] = Drug uptake in lung of guinea pig measured over 24 hrs; format: ADME, tissue-based, Cavia porcellus; conditions: read-out: Drug uptake
Method in brief: (§4)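 Lungs homogenized in saline; homogenate digested in 2 mol/L NaOH at 60 °C for 3 h, then diluted 50-fold in PBS. Protein measured by BCA. Compound measured by negative-ion HPLC/MS/MS after ethanol precipitation and expressed as ng/g protein. Plasma and lung values given as mean with SD, n = 4.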

[19] = Plasma concentration in guinea pig measured over 24 hrs; format: ADME, Cavia porcellus; method in brief: as §4
[20] = Ratio of drug level in lung to plasma in guinea pig measured over 24 hrs; format: ADME, Cavia porcellus; conditions: lung and plasma
Method in brief: (§5)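 Guinea pigs were dosed orally. Lungs were homogenized in saline, digested in 2 mol/L NaOH at 60 °C for 3 h, diluted 50-fold in PBS, and assayed for protein by BCA. Drug in lung was quantified by HPLC/MS/MS (negative-ion) after ethanol precipitation and expressed as ng/g protein. Plasma was assayed after acetonitrile/ethanol precipitation. Kp is the lung:plasma concentration ratio.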

[21] = Stability of the compound in ambient light; format: physicochemical
[22] = AUC in guinea pig at 0.2 mg/kg, iv and 1 mg/kg, po administered as cassette dosing; format: ADME, organism-based, Cavia porcellus; conditions: in vivo
[23] = Oral bioavailability in guinea pig at 1 mg/kg administered as cassette dosing; format: ADME, organism-based, Cavia porcellus; conditions: in vivo
Method in brief: (§6)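 Guinea pig cassette dosing of five compounds per solution, 0.2 mg/kg iv and 1 mg/kg po. Vehicle wellsolve/H2O 5/95 with NaOH (1.2 equiv). Animals fasted before oral dosing; noncrossover design, n = 3. Plasma protein-precipitated with acetonitrile/ethanol (70/30) and assayed by negative-ion HPLC/MS/MS. Noncompartmental analysis; F from mean AUCs.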

[24] = Stability of the compound in H2SO4/DME/H2O at 50 degC measured for 24 hrs; format: physicochemical
Method in brief: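 Compound was held in 1 mol/L H2SO4 in DME/H2O at 50 °C for 24 h and checked for degradation.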

[25] = Stability of the compound in NaOH/DME/EtOH/H2O at 50 degC measured for 24 hrs; format: physicochemical
Method in brief: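 Compound was held in 1 mol/L NaOH in DME/EtOH/H2O at 50 °C for 24 h and checked for degradation.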

[26] = test system: Canis familiaris; experiment: as §3; format: ADME, organism-based, Canis lupus familiaris; conditions: in vivo; method in brief: as §1
[27] = Half life in guinea pig at 0.2 mg/kg, iv administered as cassette dosing; format: ADME, organism-based, Cavia porcellus; conditions: in vivo; method in brief: as §6
[28] = Clearance in rat at 1 mg/kg, iv and 1 mg/kg, po; format: ADME, organism-based; conditions: in vivo; method in brief: as §1
[29] = Clearance in rat at 0.2 mg/kg, iv and 1 mg/kg, po administered as cassette dosing; format: ADME, organism-based; conditions: in vivo
[30] = Volume of distribution at steady state in rat at 1 mg/kg, iv and 1 mg/kg, po; format: ADME, organism-based; conditions: in vivo, read-out: Vdss; method in brief: as §2
[31] = Volume of distribution at steady state in rat at 0.2 mg/kg, iv and 1 mg/kg, po administered as cassette dosing; format: ADME, organism-based; conditions: in vivo, read-out: Vdss
[32] = Cmax in rat at 1 mg/kg, po; format: ADME, organism-based; parameters: dose 1 mg/kg, route oral; conditions: in vivo; method in brief: as §1
[33] = Cmax in guinea pig at 1 mg/kg, po administered as cassette dosing; format: ADME, organism-based, Cavia porcellus; parameters: dose 1 mg/kg, route oral; conditions: in vivo; method in brief: as §6
[34] = Cmax in dog at 1 mg/kg, po; format: ADME, organism-based, Canis lupus familiaris; parameters: dose 1 mg/kg, route oral; conditions: in vivo; method in brief: as §1
[35] = AUC in rat at 1 mg/kg, po; format: ADME, organism-based; conditions: in vivo; method in brief: as §1
[36] = AUC in guinea pig at 1 mg/kg, po administered as cassette dosing; format: ADME, organism-based, Cavia porcellus; conditions: in vivo
[37] = Oral bioavailability in rat at 1 mg/kg; format: ADME, organism-based; conditions: in vivo; method in brief: as §1
[38] = test system: Canis familiaris; experiment: Oral bioavailability in dog at 1 mg/kg administered as cassette dosing; format: ADME, organism-based, Canis lupus familiaris; conditions: in vivo
[39] = Plasma concentration in guinea pig at 0.3 mg/kg, po measured over 7 days; format: ADME, organism-based, Cavia porcellus; method in brief: as §4
[40] = Plasma concentration in guinea pig at 3 mg/kg, po measured over 7 days; format: ADME, organism-based, Cavia porcellus; method in brief: as §4
[41] = Drug uptake in lung of guinea pig at 0.3 mg/kg, po measured over 7 days; format: ADME, organism-based, Cavia porcellus; conditions: read-out: Drug uptake; method in brief: as §4
[42] = Drug uptake in lung of guinea pig at 3 mg/kg, po measured over 7 days; format: ADME, organism-based, Cavia porcellus; conditions: read-out: Drug uptake; method in brief: as §4
[43] = Ratio of drug level in lung to plasma in guinea pig at 3 mg/kg, po measured over 7 days; format: ADME, organism-based, Cavia porcellus; conditions: lung and plasma; method in brief: as §5
[44] = Ratio of drug level in lung to plasma in guinea pig at 0.3 mg/kg, po measured over 7 days; format: ADME, organism-based, Cavia porcellus; conditions: lung and plasma; method in brief: as §5

bioavailability [1]: 2.8%
Compound: O=C(O)CCCN1CC(C(=O)O)Oc2c(NC(=O)c3ccc(OCCCCc4ccccc4)cc3)cccc21 (stereo not drawn)

bioavailability [2]: 26%
Compound: O=C(O)CCCn1cc(CC(=O)O)c2c(/C=C/c3ccc(OCCCCOc4ccccc4)cc3)cccc21

bioavailability [2]: 12%
bioavailability [3]: 66%
Compound: O=C(O)CCCc1cn(CC(=O)O)c2c(/C=C/c3ccc(OCCCCOc4ccccc4)cc3)cccc12

bioavailability [2]: 11%
half-life [4]: 8.9 h
half-life [5]: 5.3 h
half-life [6]: 4.7 h
clearance [7]: 1.1 mL/min/kg
clearance [8]: 1.8 mL/min/kg
clearance [9]: 5.5 mL/min/kg
Vd [10]: 0.3 L/kg
Vd [11]: 0.23 L/kg
Vd [12]: 0.38 L/kg
AUC [13]: 39000 ng·h/mL
AUC [14]: 10000 ng·h/mL
AUC [15]: 650 ng·h/mL
bioavailability [16]: 56%
bioavailability [17]: 21%
concentration at 24 h [18]: 253 ng/g
concentration at 24 h [19]: 16 ng/mL
Kp at 24 h [20]: 15
Stability [21]: Unstable
Compound: Cc1c(Cl)cccc1CCCCOc1ccc(/C=C/c2cccc3c(CCCC(=O)O)c(C)n(CC(=O)O)c23)cc1

AUC [22]: 10500 ng·h/mL
bioavailability [23]: 66%
Stability [24]: Stable
Stability [25]: Stable
Stability [21]: Stable
Compound: Cc1c(Cl)cccc1CCCCOc1ccc(C#Cc2cccc3c(CCCC(=O)O)c(C)n(CCCC(=O)O)c23)cc1

AUC [22]: 3400 ng·h/mL
bioavailability [23]: 52%
Compound: Cc1c(Cl)cccc1CCCCOc1ccc(C#Cc2ccc(F)c3c(CCCC(=O)O)c(C)n(CCCC(=O)O)c23)cc1

half-life [4]: 9.6 h
half-life [6]: 7.6 h
Vd [12]: 0.14 L/kg
AUC [26]: 28200 ng·h/mL
bioavailability [23]: 56%
half-life [27]: 7.1 h
clearance [28]: 0.68 mL/min/kg
clearance [29]: 1.1 mL/min/kg
Vd [30]: 0.24 L/kg
Vd [31]: 0.31 L/kg
Cmax [32]: 1190 ng/mL
Cmax [33]: 1010 ng/mL
Cmax [34]: 3690 ng/mL
AUC [35]: 9330 ng·h/mL
AUC [36]: 8510 ng·h/mL
bioavailability [37]: 35%
F [38]: 51%
concentration at 168 h [39]: 8.7 ng/mL
concentration at 168 h [40]: 83 ng/mL
concentration at 168 h [41]: 267 ng/g
concentration at 168 h [42]: 573 ng/g
Kp at 168 h [43]: 8
Kp at 168 h [44]: 30
Compound: Cc1c(F)cccc1CCCCOc1ccc(C#Cc2ccc(F)c3c(CCCC(=O)O)c(C)n(CCCC(=O)O)c23)cc1
